Data on 2 compounds can be found in ChEMBL document CHEMBL1154290, “Synthesis and in vitro autoradiographic evaluation of a novel high-affinity radioiodinated ligand for imaging brain cannabinoid subtype-1 receptors” (Bioorg Med Chem Lett, 2009).

The target in test [1] is Histamine H1 receptor (Homo sapiens) (UniProt P35367). Briefly: Displacement of [3H]Pyrilamine from histamine H1 (receptor) at 10 uM by scintillation counting. The following applies: tested as the 125I-labelled form. The method in brief: (§1)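 Receptor-panel selectivity screen: test ligand at a single 10 μM concentration. Each site is assayed by inhibition of binding of its radioligand, read out as percent inhibition (n = 4).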

Test [2] deals with Vasopressin V2 receptor (Homo sapiens) (UniProt P30518). Briefly: Displacement of [3H]vasopressin from vasopressin2 receptor at 10 uM by scintillation counting. The following applies: tested as the 125I-labelled form. The method in brief:
as §1

Test [3] addresses 5-hydroxytryptamine receptor 2C (Homo sapiens) (UniProt P28335). Briefly: Inhibition of radioligand binding to 5HT1C (receptor) at 10 uM. The following applies: tested as the 125I-labelled form. The method in brief:
as §1

The nature of test [4]: Displacement of [3H]DTG from […] opioid receptor at 10 uM by scintillation counting. The following applies: tested as the 125I-labelled form. The method in brief: as §1
For orientation: Loss of bound radioactivity is the signal in a displacement assay; it reports binding, not function.

Test [5] addresses 5-hydroxytryptamine receptor 1B (Homo sapiens) (UniProt P28222). Briefly: Displacement [3H]GR127543 from 5HT1B (receptor) at 10 uM by scintillation counting. The following applies: tested as the 125I-labelled form. The method in brief:
as §1

Test [6] has as its target 5-hydroxytryptamine receptor 2C (Homo sapiens) (UniProt P28335). Briefly: Displacement of [3H]Mesulergine from 5HT2C (receptor) at 10 uM by scintillation counting. The following applies: tested as the 125I-labelled form. The method in brief: as §1
In test [7] the target is 5-hydroxytryptamine receptor 3A (Homo sapiens) (UniProt P46098). Briefly: Displacement of [3H]LY278584 from 5HT3 (receptor) at 10 uM by scintillation counting. The following applies: tested as the 125I-labelled form. In short, it runs like this:
as §1

Test [8] has as its target 5-hydroxytryptamine receptor 1D (Homo sapiens) (UniProt P28221). Briefly: Displacement [3H]GR127543 from 5HT1D (receptor) at 10 uM by scintillation counting. The following applies: tested as the 125I-labelled form. The method in brief: as §1
For test [9], the target named is D(2) dopamine receptor (Homo sapiens) (UniProt P14416). Briefly: Displacement of [3H]N-methylspiperone from dopamine D 2( receptor) at 10 uM by scintillation counting. The following applies: tested as the 125I-labelled form. In short, it runs like this:
as §1

For test [10], the target named is Sigma non-opioid intracellular receptor 1 (Homo sapiens) (UniProt Q99720). Briefly: Displacement of [3H]Pentazocine from sigma1 opioid receptor at 10 uM by scintillation counting. The following applies: tested as the 125I-labelled form. The method in brief:
as §1

For test [11], the target named is Muscarinic acetylcholine receptor M3 (Homo sapiens) (UniProt P20309). Briefly: Displacement of [3H]QNB from Muscarinic acetylcholine receptor M3 at 10 uM by scintillation counting. The following applies: tested as the 125I-labelled form. The method in brief:
as §1

Test [12] deals with Beta-2 adrenergic receptor (Homo sapiens) (UniProt P07550). Briefly: Displacement of [125I]Iodopindolol from beta2 adrenergic receptor at 10 uM by scintillation counting. The following applies: tested as the 125I-labelled form.
In test [13] the target is Alpha-2B adrenergic receptor (Homo sapiens) (UniProt P18089). Briefly: Displacement of [3H]Clonidine from alpha-2B adrenergic receptor at 10 uM by scintillation counting. The following applies: tested as the 125I-labelled form. In short, it runs like this: as §1
In test [14] the target is Beta-3 adrenergic receptor (Homo sapiens) (UniProt P13945). Briefly: Displacement of [125I]Iodopindolol from beta3 adrenergic receptor at 10 uM by scintillation counting. The following applies: tested as the 125I-labelled form.
Test [15] concerns the target Alpha-2A adrenergic receptor (Homo sapiens) (UniProt P08913). Briefly: Displacement of [3H]Clonidine from alpha-2A adrenergic receptor at 10 uM by scintillation counting. The following applies: tested as the 125I-labelled form. The method in brief:
as §1

The target of test [16] is Beta-1 adrenergic receptor (Homo sapiens) (UniProt P08588). Briefly: Displacement of [125I]Iodopindolol from beta-1 adrenergic receptor at 10 uM by scintillation counting. The following applies: tested as the 125I-labelled form.
Test [17] deals with Muscarinic acetylcholine receptor M4 (Homo sapiens) (UniProt P08173). Briefly: Displacement of [3H]QNB from Muscarinic acetylcholine receptor M4 at 10 uM by scintillation counting. The following applies: tested as the 125I-labelled form. The method in brief: as §1
Test [18] has as its target Vasopressin V1a receptor (Homo sapiens) (UniProt P37288). Briefly: Displacement of [3H]vasopressin from vasopressin1A receptor at 10 uM by scintillation counting. The following applies: tested as the 125I-labelled form. The method in brief: as §1
For test [19], the target named is Muscarinic acetylcholine receptor M1 (Homo sapiens) (UniProt P11229). Briefly: Displacement of [3H]QNB from Muscarinic acetylcholine receptor M1 at 10 uM by scintillation counting. The following applies: tested as the 125I-labelled form. In short, it runs like this:
as §1

In test [20] the target is 5-hydroxytryptamine receptor 1E (Homo sapiens) (UniProt P28566). Briefly: Displacement of [3H]5-HT from 5HT1E (receptor) at 10 uM by scintillation counting. The following applies: tested as the 125I-labelled form. In short, it runs like this:
as §1

Test [21] has as its target D(3) dopamine receptor (Homo sapiens) (UniProt P35462). Briefly: Displacement of [3H]N-methylspiperone from dopamine D 3 ( receptor) at 10 uM by scintillation counting. The following applies: tested as the 125I-labelled form. The method in brief: as §1
The target in test [22] is Sodium-dependent serotonin transporter (Homo sapiens) (UniProt P31645). Briefly: Displacement of [3H]Citalopram from SERT at 10 uM by scintillation counting. The following applies: tested as the 125I-labelled form. In short, it runs like this: as §1
The target in test [23] is 5-hydroxytryptamine receptor 2A (Homo sapiens) (UniProt P28223). Briefly: Displacement of [3H]Ketanserin from 5HT2A (receptor) at 10 uM by scintillation counting. The following applies: tested as the 125I-labelled form. In short, it runs like this: as §1
Test [24] addresses Histamine H2 receptor (Homo sapiens) (UniProt P25021). Briefly: Displacement of [3H]Pyrilamine from histamine H2 (receptor) at 10 uM by scintillation counting. The following applies: tested as the 125I-labelled form. In short, it runs like this: as §1
Test [25] concerns the target Histamine H4 receptor (Homo sapiens) (UniProt Q9H3N8). Briefly: Displacement of [3H]Histamine from histamine H4 (receptor) at 10 uM by scintillation counting. The following applies: tested as the 125I-labelled form. In short, it runs like this: as §1
Test [26] addresses Muscarinic acetylcholine receptor M5 (Homo sapiens) (UniProt P08912). Briefly: Displacement of [3H]QNB from Muscarinic acetylcholine receptor M5 at 10 uM by scintillation counting. The following applies: tested as the 125I-labelled form. In short, it runs like this:
as §1

Test [27] has as its target Muscarinic acetylcholine receptor M2 (Homo sapiens) (UniProt P08172). Briefly: Displacement of [3H]QNB from Muscarinic acetylcholine receptor M2 at 10 uM by scintillation counting. The following applies: tested as the 125I-labelled form. In short, it runs like this: as §1
For test [28], the target named is Vasopressin V1b receptor (Homo sapiens) (UniProt P47901). Briefly: Displacement of [3H]vasopressin from vasopressin1B receptor at 10 uM by scintillation counting. The following applies: tested as the 125I-labelled form. The method in brief: as §1
Test [29] concerns the target 5-hydroxytryptamine receptor 5A (Homo sapiens) (UniProt P47898). Briefly: Displacement of [3H]LSD from 5HT5A (receptor) at 10 uM by scintillation counting. The following applies: tested as the 125I-labelled form. In short, it runs like this: as §1
Test [30] addresses Histamine H3 receptor (Homo sapiens) (UniProt Q9Y5N1). Briefly: Displacement of [3H]alpha-methylhistamine from histamine H3 (receptor) at 10 uM by scintillation counting. The following applies: tested as the 125I-labelled form. In short, it runs like this:
as §1

Test [31] deals with Sodium-dependent noradrenaline transporter (Homo sapiens) (UniProt P23975). Briefly: Displacement of [3H]Nisoxetine from NET at 10 uM by scintillation counting. The following applies: tested as the 125I-labelled form. The method in brief:
as §1

In test [32] the target is Delta-type opioid receptor (Homo sapiens) (UniProt P41143). Briefly: Displacement of [3H]DADLE from delta opioid receptor at 10 uM by scintillation counting. The following applies: tested as the 125I-labelled form. In short, it runs like this: as §1
The target in test [33] is Alpha-1B adrenergic receptor (Homo sapiens) (UniProt P35368). Briefly: Displacement of [3H]Prazosin from alpha-1B adrenergic receptor at 10 uM by scintillation counting. The following applies: tested as the 125I-labelled form. The method in brief: as §1
Test [34] concerns the target 5-hydroxytryptamine receptor 7 (Homo sapiens) (UniProt P34969). Briefly: Displacement of [3H]LSD from 5HT7 (receptor) at 10 uM by scintillation counting. The following applies: tested as the 125I-labelled form. In short, it runs like this:
as §1

The target of test [35] is D(4) dopamine receptor (Homo sapiens) (UniProt P21917). Briefly: Displacement of [3H]N-methylspiperone from dopamine D 4 ( receptor) at 10 uM by scintillation counting. The following applies: tested as the 125I-labelled form. In short, it runs like this: as §1
For test [36], the target named is D(1A) dopamine receptor (Homo sapiens) (UniProt P21728). Briefly: Displacement of [3H]SCH233930 from dopamine D 1 ( receptor) at 10 uM by scintillation counting. The following applies: tested as the 125I-labelled form. The method in brief: as §1
For test [37], the target named is 5-hydroxytryptamine receptor 2B (Homo sapiens) (UniProt P41595). Briefly: Displacement of [3H]LSD from 5HT2B (receptor) at 10 uM by scintillation counting. The following applies: tested as the 125I-labelled form. The method in brief:
as §1

Test [38] addresses Alpha-1A adrenergic receptor (Homo sapiens) (UniProt P35348). Briefly: Displacement of [3H]Prazosin from alpha-1A adrenergic receptor at 10 uM by scintillation counting. The following applies: tested as the 125I-labelled form. In short, it runs like this: as §1
In test [39] the target is 5-hydroxytryptamine receptor 6 (Homo sapiens) (UniProt P50406). Briefly: Displacement of [3H]LSD from 5HT6 (receptor) at 10 uM by scintillation counting. The following applies: tested as the 125I-labelled form. In short, it runs like this: as §1
The target in the next test is Mu-type opioid receptor (Homo sapiens, UniProt P35372). Briefly: Displacement of [3H]DAMGO from mu opioid at 10 uM by scintillation counting.
Test [40] addresses 5-hydroxytryptamine receptor 1A (Homo sapiens, UniProt P08908). Briefly: Displacement of [3H]8OH-DPAT from 5HT1A receptor at 10 uM by scintillation counting.
The target of test [41] is Kappa-type opioid receptor (Homo sapiens, UniProt P41145). Briefly: Displacement of [3H]U69593 from kappa opioid receptor at 10 uM by scintillation counting.
Test [42] concerns the target Alpha-2C adrenergic receptor (Homo sapiens, UniProt P18825). Briefly: Displacement of [125I]Iodoclonidine from alpha-2C adrenergic receptor at 10 uM by scintillation counting.
For the next test, the target named is Cannabinoid receptor 1 (Homo sapiens, UniProt P21554).
Another test has as its target Translocator protein (Homo sapiens, UniProt P30536). Briefly: Displacement of [3H]PK11195 from TSPO at 10 uM by scintillation counting.
The next test has as its target Cannabinoid receptor 2 (Homo sapiens, UniProt P34972). Briefly: Displacement of [3H]CP-55940 from CB2 receptor by scintillation counting. In short, it runs like this:
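CB2 affinity given as Ki from radioligand displacement, reported as mean ± SD of three determinations.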

SMILES strings stand for the structures.

Sequence of 5-hydroxytryptamine receptor 2C (Homo sapiens) (P28335 whole entry): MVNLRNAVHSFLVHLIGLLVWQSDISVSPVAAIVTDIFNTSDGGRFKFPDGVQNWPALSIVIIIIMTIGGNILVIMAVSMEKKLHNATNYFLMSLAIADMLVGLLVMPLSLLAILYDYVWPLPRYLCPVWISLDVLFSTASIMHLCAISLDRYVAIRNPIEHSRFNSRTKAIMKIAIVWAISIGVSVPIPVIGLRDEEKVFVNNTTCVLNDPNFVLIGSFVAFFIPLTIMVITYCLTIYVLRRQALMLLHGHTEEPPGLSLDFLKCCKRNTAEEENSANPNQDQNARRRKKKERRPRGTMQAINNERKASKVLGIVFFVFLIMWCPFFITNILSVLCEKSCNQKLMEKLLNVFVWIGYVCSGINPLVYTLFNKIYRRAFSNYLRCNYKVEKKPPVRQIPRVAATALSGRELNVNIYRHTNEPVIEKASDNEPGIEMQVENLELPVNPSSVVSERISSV
Sequence of Sodium-dependent serotonin transporter (Homo sapiens) (P31645 whole entry, looked up): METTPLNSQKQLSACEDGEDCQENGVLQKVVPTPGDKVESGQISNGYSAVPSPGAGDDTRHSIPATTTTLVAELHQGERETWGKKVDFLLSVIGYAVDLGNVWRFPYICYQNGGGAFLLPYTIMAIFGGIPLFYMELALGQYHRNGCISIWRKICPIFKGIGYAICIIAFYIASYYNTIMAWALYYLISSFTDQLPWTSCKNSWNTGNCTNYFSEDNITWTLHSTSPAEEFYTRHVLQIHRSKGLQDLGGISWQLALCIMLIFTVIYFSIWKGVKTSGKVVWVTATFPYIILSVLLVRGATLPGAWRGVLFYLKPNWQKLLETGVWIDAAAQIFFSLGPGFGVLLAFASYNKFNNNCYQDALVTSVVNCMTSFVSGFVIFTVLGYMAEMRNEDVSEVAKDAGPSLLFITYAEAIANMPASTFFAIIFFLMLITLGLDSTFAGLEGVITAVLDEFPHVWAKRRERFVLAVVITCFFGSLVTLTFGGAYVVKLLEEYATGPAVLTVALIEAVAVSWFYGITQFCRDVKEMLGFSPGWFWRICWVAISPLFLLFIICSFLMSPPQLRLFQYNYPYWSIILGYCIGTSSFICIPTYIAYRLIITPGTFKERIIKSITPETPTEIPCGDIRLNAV
Sequence of Muscarinic acetylcholine receptor M5 (Homo sapiens) (P08912 whole entry): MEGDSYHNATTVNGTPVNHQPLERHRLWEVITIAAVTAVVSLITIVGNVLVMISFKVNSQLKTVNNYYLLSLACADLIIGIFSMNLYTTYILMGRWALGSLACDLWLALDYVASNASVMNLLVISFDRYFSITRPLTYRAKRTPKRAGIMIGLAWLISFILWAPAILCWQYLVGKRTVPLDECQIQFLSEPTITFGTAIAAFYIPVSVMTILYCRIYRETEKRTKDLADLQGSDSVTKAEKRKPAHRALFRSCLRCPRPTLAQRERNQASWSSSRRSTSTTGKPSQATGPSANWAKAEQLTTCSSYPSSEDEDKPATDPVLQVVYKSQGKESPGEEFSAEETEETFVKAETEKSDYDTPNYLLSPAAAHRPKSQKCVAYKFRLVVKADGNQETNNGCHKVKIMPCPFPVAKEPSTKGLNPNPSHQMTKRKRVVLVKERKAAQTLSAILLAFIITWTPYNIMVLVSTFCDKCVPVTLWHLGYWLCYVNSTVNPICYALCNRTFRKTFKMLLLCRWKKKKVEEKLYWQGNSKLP
Sequence of 5-hydroxytryptamine receptor 1D (Homo sapiens) (P28221 whole entry): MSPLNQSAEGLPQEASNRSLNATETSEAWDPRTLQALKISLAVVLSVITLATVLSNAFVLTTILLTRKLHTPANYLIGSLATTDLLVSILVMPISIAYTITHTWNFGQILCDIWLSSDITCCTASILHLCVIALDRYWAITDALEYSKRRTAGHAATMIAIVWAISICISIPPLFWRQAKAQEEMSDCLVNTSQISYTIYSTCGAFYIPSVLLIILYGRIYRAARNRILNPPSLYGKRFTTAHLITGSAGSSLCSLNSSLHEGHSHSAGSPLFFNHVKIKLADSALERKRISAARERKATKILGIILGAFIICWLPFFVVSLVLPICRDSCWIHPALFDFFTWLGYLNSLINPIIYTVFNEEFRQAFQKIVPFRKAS
Sequence of Vasopressin V1b receptor (Homo sapiens) (P47901 whole entry): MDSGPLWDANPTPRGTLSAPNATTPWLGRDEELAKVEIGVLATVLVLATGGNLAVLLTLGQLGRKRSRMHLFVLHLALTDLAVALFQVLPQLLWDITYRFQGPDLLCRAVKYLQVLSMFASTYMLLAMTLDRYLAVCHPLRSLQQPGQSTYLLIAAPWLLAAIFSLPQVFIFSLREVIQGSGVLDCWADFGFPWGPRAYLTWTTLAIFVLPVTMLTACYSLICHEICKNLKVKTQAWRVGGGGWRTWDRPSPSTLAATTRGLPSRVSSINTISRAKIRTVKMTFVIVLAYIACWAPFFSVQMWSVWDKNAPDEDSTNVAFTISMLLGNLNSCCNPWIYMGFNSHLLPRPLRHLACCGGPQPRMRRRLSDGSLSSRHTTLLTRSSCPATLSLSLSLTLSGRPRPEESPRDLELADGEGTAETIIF
Sequence of Sigma non-opioid intracellular receptor 1 (Homo sapiens) (Q99720 whole entry): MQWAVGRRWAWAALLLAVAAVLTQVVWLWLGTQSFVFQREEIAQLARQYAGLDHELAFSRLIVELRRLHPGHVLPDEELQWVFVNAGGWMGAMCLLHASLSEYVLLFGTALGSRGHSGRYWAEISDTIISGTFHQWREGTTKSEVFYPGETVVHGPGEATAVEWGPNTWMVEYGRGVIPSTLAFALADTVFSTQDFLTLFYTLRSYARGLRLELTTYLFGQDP
Sequence of Alpha-2B adrenergic receptor (Homo sapiens) (P18089 whole entry): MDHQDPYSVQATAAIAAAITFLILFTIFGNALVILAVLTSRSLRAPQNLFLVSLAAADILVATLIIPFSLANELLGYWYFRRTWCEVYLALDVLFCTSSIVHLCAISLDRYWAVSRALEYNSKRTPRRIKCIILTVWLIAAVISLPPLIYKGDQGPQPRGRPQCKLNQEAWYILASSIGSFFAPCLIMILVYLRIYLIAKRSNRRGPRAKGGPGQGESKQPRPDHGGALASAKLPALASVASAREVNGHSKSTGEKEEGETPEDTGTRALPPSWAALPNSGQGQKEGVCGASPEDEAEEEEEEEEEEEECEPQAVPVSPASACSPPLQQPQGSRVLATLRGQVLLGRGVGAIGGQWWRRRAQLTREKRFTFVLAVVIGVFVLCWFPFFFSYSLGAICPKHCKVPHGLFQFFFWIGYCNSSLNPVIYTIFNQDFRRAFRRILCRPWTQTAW
Sequence of 5-hydroxytryptamine receptor 1E (Homo sapiens) (P28566 whole entry): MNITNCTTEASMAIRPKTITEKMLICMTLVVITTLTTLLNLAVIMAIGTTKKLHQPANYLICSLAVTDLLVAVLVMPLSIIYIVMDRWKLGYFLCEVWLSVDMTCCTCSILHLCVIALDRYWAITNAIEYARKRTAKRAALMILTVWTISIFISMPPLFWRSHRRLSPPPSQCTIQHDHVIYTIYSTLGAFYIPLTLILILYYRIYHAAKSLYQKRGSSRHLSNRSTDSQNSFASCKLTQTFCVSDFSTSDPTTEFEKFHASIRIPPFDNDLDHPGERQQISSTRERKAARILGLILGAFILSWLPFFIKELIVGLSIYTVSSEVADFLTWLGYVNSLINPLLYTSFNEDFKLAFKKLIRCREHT
Sequence of Beta-2 adrenergic receptor (Homo sapiens) (P07550 whole entry, looked up): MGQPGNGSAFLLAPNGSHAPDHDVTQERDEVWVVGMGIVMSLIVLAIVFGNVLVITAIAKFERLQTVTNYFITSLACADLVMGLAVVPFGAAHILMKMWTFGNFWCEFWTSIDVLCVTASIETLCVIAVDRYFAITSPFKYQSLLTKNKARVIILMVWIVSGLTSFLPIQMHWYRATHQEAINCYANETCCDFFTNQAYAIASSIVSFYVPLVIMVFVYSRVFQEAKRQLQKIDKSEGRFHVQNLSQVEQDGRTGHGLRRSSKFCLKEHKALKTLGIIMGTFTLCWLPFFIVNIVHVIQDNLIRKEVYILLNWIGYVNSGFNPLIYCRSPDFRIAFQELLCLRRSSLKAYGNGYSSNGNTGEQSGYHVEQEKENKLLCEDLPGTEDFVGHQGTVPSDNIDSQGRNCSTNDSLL
Sequence of Muscarinic acetylcholine receptor M3 (Homo sapiens) (P20309 whole entry, looked up): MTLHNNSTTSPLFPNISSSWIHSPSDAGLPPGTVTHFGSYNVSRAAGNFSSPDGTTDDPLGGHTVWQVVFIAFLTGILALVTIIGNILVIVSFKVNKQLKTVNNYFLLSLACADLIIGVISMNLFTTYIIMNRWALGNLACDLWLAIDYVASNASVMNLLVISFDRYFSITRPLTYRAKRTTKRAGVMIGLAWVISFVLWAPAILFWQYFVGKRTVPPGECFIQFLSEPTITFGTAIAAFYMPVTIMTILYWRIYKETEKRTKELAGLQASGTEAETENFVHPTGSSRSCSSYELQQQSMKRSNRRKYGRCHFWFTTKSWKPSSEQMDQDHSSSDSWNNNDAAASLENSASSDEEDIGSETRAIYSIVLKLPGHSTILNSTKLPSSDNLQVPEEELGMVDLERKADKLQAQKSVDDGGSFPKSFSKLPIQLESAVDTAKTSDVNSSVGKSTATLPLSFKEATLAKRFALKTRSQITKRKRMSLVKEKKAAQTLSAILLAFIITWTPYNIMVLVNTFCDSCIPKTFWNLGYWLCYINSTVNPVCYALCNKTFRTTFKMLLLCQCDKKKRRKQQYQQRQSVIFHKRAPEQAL
Sequence of Histamine H3 receptor (Homo sapiens) (Q9Y5N1 whole entry): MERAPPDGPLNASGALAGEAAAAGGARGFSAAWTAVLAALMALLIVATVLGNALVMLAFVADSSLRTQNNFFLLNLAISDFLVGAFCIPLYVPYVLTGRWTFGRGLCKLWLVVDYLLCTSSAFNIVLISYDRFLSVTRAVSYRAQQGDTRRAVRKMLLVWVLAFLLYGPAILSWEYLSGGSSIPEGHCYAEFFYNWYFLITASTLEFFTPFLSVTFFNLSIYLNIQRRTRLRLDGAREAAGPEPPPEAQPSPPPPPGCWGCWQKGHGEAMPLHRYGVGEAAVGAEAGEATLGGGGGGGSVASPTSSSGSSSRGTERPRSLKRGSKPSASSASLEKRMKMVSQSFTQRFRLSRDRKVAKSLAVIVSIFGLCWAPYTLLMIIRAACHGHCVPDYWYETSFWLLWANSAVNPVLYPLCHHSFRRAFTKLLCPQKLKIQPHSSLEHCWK

The term inhibition denotes the relative decrease from the control value, in per cent. A high value points to a strong effect. Turning to `COc1ccc(-c2c(C#N)c(C(=O)NN3CCCCC3)nn2-c2ccccc2I)cc1`, the inhibition in test [1], in [2], in [3], in [4], in [5] and in test [6] was < 50% in each case. Moreover, the inhibition in test [7], in test [8], in test [9], in [10], in test [11] and in test [12] was < 50% throughout. The inhibition in test [13], in test [14], in test [15], in [16], in test [17] and in test [18] was < 50% each time. Moreover, the inhibition in test [19], in test [20], in test [21], in test [22], in [23] and in [24] was < 50% throughout. Also, the inhibition in test [25], in test [26], in test [27], in test [28], in test [29] and in test [30] was < 50% in each case. Moreover, the inhibition in test [31], in [32], in test [33], in test [34], in test [35] and in test [36] was < 50% throughout. Moreover, the inhibition in test [37], in test [38] and in test [39] was < 50% throughout.
The Ki is the equilibrium dissociation constant of an inhibitor or competing ligand from its target. Lower therefore signals higher affinity. Regarding `COc1ccc(-c2c(C#N)c(C(=O)NN3CCCCC3)nn2-c2ccccc2[125I])cc1`, the Ki on Mu-type opioid receptor is 1500 nM; in [40], 93.5 nM; in test [41] it was 1480 nM; in test [42], > 10 µM; on Cannabinoid receptor 1, 3.4 nM; at Translocator protein, 3.17 µM. For the same compound, the affinity at Cannabinoid receptor 2, expressed as Ki, was 548 nM.
